Test results from ChEMBL document CHEMBL2046409, “Design and synthesis of active site inhibitors of the human farnesyl pyrophosphate synthase: apoptosis and inhibition of ERK phosphorylation in multiple myeloma cells” (J Med Chem, 2012).
Values belong to the molecule of their own block, whether it stands above or below them. Calls of active or inactive are those of the source. The calls are words filed in the database; no cut-off is given here.

Key:
[1] = target: T1, Farnesyl pyrophosphate synthase (Homo sapiens, UniProt P14324); assay: Inhibition of human recombinant N-terminal-His6 tagged FPPS expressed in Escherichia coli BL21 using [14C]IPP and GPP as substrate incubated for 10 mins prior to substrate addition measured after 10 mins by scintillation counting
T1 sequence (P14324 whole entry): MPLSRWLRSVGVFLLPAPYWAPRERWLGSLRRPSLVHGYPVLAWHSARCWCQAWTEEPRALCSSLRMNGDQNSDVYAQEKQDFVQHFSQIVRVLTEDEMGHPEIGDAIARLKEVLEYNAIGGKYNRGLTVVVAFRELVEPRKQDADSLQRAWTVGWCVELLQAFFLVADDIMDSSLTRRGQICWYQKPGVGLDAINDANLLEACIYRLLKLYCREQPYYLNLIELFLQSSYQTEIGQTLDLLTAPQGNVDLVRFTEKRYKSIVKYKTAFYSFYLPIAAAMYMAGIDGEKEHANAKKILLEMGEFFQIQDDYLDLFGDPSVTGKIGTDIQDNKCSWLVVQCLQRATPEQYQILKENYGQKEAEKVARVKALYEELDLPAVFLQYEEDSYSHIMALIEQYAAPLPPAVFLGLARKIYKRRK

[2] = Antiproliferative activity against human JJN-3 after 72 hrs by MTT assay; assay type: functional; details: JJN-3, 72 h
[3] = Antiproliferative activity against human KMS-28PE after 72 hrs by MTT assay; assay type: functional
[4] = target: T1, Farnesyl pyrophosphate synthase; assay: Inhibition of human recombinant N-terminal-His6 tagged FPPS expressed in Escherichia coli BL21 using [3H]IPP and GPP as substrate measured after 20 mins by liquid scintillation counting
[5] = Induction of apoptosis in human KMS-28PE cells assessed as necrotic cells at 100 uM after 48 hrs by AnnexinV/7AAD staining-based flow cytometric assay (reference value: 0.36%); assay type: functional
[6] = Induction of apoptosis in human KMS-28PE cells assessed as early apoptotic cells at 1 uM after 48 hrs by AnnexinV/7AAD staining-based flow cytometric assay (reference value: 1.44%); assay type: functional
[7] = Induction of apoptosis in human KMS-28PE cells assessed as early apoptotic cells at 100 uM after 48 hrs by AnnexinV/7AAD staining-based flow cytometric assay (reference value: 1.44%); assay type: functional
[8] = Antiproliferative activity against human […] after 72 hrs by MTT assay; assay type: functional
Outline: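 Cells seeded at 10,000/well and rested 2 h, then given compound diluted in culture medium as a half-log series spanning 100 nM–333 μM. Incubated 72 h at 37 °C in 5% CO2. MTT read at OD490.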

[9] = Induction of apoptosis in human KMS-28PE cells assessed as viable cells at 100 uM after 48 hrs by AnnexinV/7AAD staining-based flow cytometric assay (reference value: 93%); assay type: functional; details: read-out: Activity
[10] = Induction of apoptosis in human KMS-28PE cells assessed as late apoptotic cells at 1 uM after 48 hrs by AnnexinV/7AAD staining-based flow cytometric assay (reference value: 5.18%); assay type: functional
[11] = target: T2, Farnesyl pyrophosphate synthase (Homo sapiens) (UniProt P14324); assay: Inhibition of FPPS in human RPMI8226 cells assessed as inhibition of Ras-mediated ERK phosphorylation at 100 uM up to 20 mins by Western blot analysis; assay type: cell-based; details: RPMI-8226
T2 sequence (whole entry): T1 sequence (P14324 whole entry)
Outline: (§1)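 RPMI8226 cells serum-starved overnight, then stimulated with 10% FBS with or without 100 μM inhibitor for 0 (starved only), 10 and 20 min. Washed in ice-cold PBS/BSA and lysed in Triton/deoxycholate buffer with protease inhibitors. ERK and pERK detected by Western blot with HRP secondary antibodies and ECL chemiluminescence.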

[12] = Induction of apoptosis in human KMS-28PE cells assessed as necrotic cells at 1 uM after 48 hrs by AnnexinV/7AAD staining-based flow cytometric assay (reference value: 0.36%); assay type: functional
[13] = Induction of apoptosis in human KMS-28PE cells assessed as viable cells at 1 uM after 48 hrs by AnnexinV/7AAD staining-based flow cytometric assay (reference value: 93%); assay type: functional; details: read-out: Activity
[14] = Induction of apoptosis in human KMS-28PE cells assessed as late apoptotic cells at 100 uM after 48 hrs by AnnexinV/7AAD staining-based flow cytometric assay (reference value: 5.18%); assay type: functional
RPMI-8226 = assay: Inhibition of ERK protein expression level in human RPMI8226 cells at 100 uM up to 20 mins by Western blot analysis; assay type: functional, cell-based; outline: as §1
[15] = target: T1, Farnesyl pyrophosphate synthase; assay: Inhibition of human FPPS using […] as substrate incubated for 30 mins prior to substrate addition measured after 20 mins by scintillation counting

SMILES: O=P(O)(O)C(Nc1cc(-c2ccc3[nH]ncc3c2)ccn1)P(=O)(O)O
IC50 [1]: 430 nM

SMILES: O=P(O)(O)C(O)(Cc1cccnc1)P(=O)(O)O [RISEDRONIC ACID]
EC50 [2]: 10000 nM
EC50 [3]: 10600 nM

SMILES: O=P(O)(O)C(Nc1cc(-c2ccc(OC3CCCC3)cc2)ccn1)P(=O)(O)O
IC50 [4]: 785 nM
Activity [5]: 0.46%
Activity [6]: 1.81%
Activity [7]: 5.64%
EC50 [8]: 3600 nM
viability at 100 µM [9]: 84.8%
Activity [10]: 5.94%
inhibition [11]: Active
IC50 [1]: 32 nM
EC50 [2]: 8600 nM
Activity [12]: 0.4%
viability at 1 µM [13]: 91.8%
Activity [14]: 9.15%
inhibition (RPMI-8226): inactive
EC50 [3]: 3200 nM

SMILES: O=P(O)(O)C(O)(Cn1ccnc1)P(=O)(O)O [ZOLEDRONIC ACID]
EC50 [8]: 10500 nM
EC50 [2]: 9400 nM
EC50 [3]: 6400 nM

SMILES: O=P(O)(O)C(F)(Cc1cncc(-c2ccc3[nH]ncc3c2)c1)P(=O)(O)O
IC50 [1]: 520 nM

SMILES: CCCCCCCCCCOc1ccc[n+](CC(P(=O)([O-])O)P(=O)(O)O)c1 (stereo not drawn)
IC50 [15]: 100 nM

Now from value to molecule:

IC50 [1]: 35 nM
SMILES: Cc1ccc(-c2ccnc(NC(P(=O)(O)O)P(=O)(O)O)c2)cc1

IC50 [1]: > 10000 nM
SMILES: CC(C)=CCC/C(C)=C/CC(C/C=C(\C)CCC=C(C)C)(P(=O)(O)O)P(=O)(O)O [DIGERANYL BISPHOSPHONATE]

IC50 [1]: 115 nM
SMILES: O=P(O)(O)C(F)(Cc1cncc(-c2ccccc2)c1)P(=O)(O)O

IC50 [4]: 2090 nM
IC50 [1]: 35 nM
SMILES: O=P(O)(O)C(Nc1cc(-c2ccc(OC3CCC3)cc2)ccn1)P(=O)(O)O
